# Test results from paper PMC8361981 (Chemistry (Weinheim an Der Bergstrasse, Germany), 2021).
# Columns and labels:
# [1] = test system: EV71 BrCr laboratory-adapted strain; assay: Anti-EV71 assay, BrCr laboratory-adapted strain in RD cells; assay type: cell-based, Enterovirus A71
# Summary of the method: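 Enterovirus A71 BrCr (laboratory-adapted) was grown in rhabdomyosarcoma (RD) cells with test compound. EC50 is the concentration reducing virus-induced cytopathic effect by 50%. CC50 is the 50% loss of viability in compound-treated, uninfected RD cells run in a similar setup. SI = CC50/EC50.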
# [2] = Cell viability of compound-treated, uninfected RD cells; assay type: cell-based; details: human, uninfected rhabdomyosarcoma (RD) cells
# Summary of the method: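 Compound-treated, uninfected RD cells run in a setup parallel to the EV71 BrCr cytopathic-effect reduction assay in RD cells. CC50 is the concentration giving a 50 % reduction in cell viability. Selectivity index is CC50/EC50.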
# HIV-1 (NL4.3) = assay: Anti-HIV-1; assay type: cell-based; details: for EC50: Human immunodeficiency virus 1, CD4+ T cell, read-out: EC50 HIV-1/NL4.3
# HIV-2 (ROD) = assay: Anti-HIV-2; assay type: cell-based; details: Human immunodeficiency virus 2, CD4+ T cell, read-out: EC50 HIV-2/ROD
# [3] = biological target: recombinant HIV-1 IIIB gp120 (Human immunodeficiency virus type 1 group M subtype B, UniProt P04578); assay: Surface plasmon resonance; assay type: binding
# Summary of the method: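 Recombinant HIV-1 IIIB gp120, produced in Chinese hamster ovary cells, was immobilised as a monomer on a sensor chip. Test compound was passed over at 0.1–6.25 μM in two-fold dilution steps. Real-time binding responses were fitted to a 1:1 Langmuir model to obtain affinity and kinetic constants.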
# [4] = Cytotoxicity in MT-4 cells; assay type: cell-based; details: human
# Summary of the method: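 Cytostatic read-out alongside the HIV cytopathicity assay. CC50 is the concentration that inhibits CD4 T cell proliferation by 50 %. Selectivity index is CC50/EC50.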
SMILES,"SI selectivity index (CC50/EC50) ([1]; EV71 BrCr in RD cells, Table 3)","EC50 ([1]; Enterovirus A, EV71, RD, read-out: EC50 EV71 BrCr) [nM]",CC50 at 3 days [2] [µM],EC50 (HIV-1 (NL4.3)) [µM],"SI selectivity index (CC50/EC50) (HIV-1 (NL4.3); anti-HIV, Table 1)",EC50 (HIV-2 (ROD)) [µM],Kd [3] [µM],"kd ([3]; SPR, 1:1 Langmuir model, four replicates, 25 °C)","binding to gp120 (in words) ([3]; SPR, concentration-dependent)",kon ([3]; read-out: ka) [M⁻¹ s⁻¹],CC50 at 5 days [4] [µM]
CCOC(=O)c1ccc(OCCC2CCN(c3ccc(C)nn3)CC2)cc1 [Pirodavir],>333,300 ± 100,> 100,–,–,–,–,–,–,–,–
"CN[C@@H]1[C@H](O[C@@H]2OC[C@@H](O)[C@H](O)[C@H]2O)[C@@H](O)[C@H](O[C@H]2c3cc(C)c(C(=O)N[C@H](C)C(=O)O)c(O)c3-c3c(cc4c(c3O)C(=O)c3cc(OC)cc(O)c3C4=O)[C@@H]2O)O[C@@H]1C [Pradimicin A (PRM‐A), Pradimicin A]",–,–,–,3.3 ± 1.2,> 30.3,5.9 ± 3.7,6.52 ± 0.11,12.64±2.92 (10^−3)(1/s),binds to gp120,1930 ± 420,> 100
"C[C@H](Cn1cnc2c(N)ncnc21)OCP(=O)(O)O [Tenofovir (PMPA), Tenofovir]",–,–,–,4.74,–,1,–,–,–,–,> 100
